# Data from PubChem BioAssay AID463079 (The Scripps Research Institute Molecular Screening Center, 2010).
# Hit rate of the full screen: of about 330,000 compounds, about 2,000 (0.61%) were called active. What follows is part of a selection rich in actives, with near analogues and random picks from the rest. Unmarked numbers belong to inactive results.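 The calls were made as follows: active = inhibition above that plate's mean sample inhibition plus 3 SD (cut at about 26% in these data); inactive = the rest.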
# Assay: nonselective Gq signaling inhibition in CHO cells – cell-based, fluorescence, Fluo-8 calcium dye, counter-screen for OX1R antagonist project, primary screen (AID 463079);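 also: 0% = ATP-challenged DMSO wells and 100% = DMSO wells without ATP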
# Conditions: parental CHO-K1, ATP-induced calcium, Fluo-8 fluorescence; at 5.6 µM; hits give high values
# Method in brief: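 Test system: untransfected parental CHO cell line. Compound: one dose, 5.6 µM nominal. Detection: intracellular calcium via Fluo-8 no-wash fluorescent dye. Measure: % inhibition. Benchmarks: ATP-challenged DMSO wells low, unchallenged DMSO wells high.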
row,Structure (SMILES),inhibition
1,Cc1nn(C)cc1C(=O)c1ccccc1,-6.65%
2,O=C(COc1ccc(Cl)cc1)NC(=S)Nc1ccccc1N1CCOCC1,-32%
3,CCOC(=O)c1c(CN2CCOCC2)n(-c2ccccc2)c2ccc(O)cc12,-10.2%
4,O=C(O)CC1S/C(=N\N=C/c2ccccc2O)N(c2ccc(O)cc2)C1=O (stereo not drawn),-10.7%
5,CCSc1nsc(NC(=O)Nc2ccccc2OC)n1,-18.1%
6,CCN(CC)S(=O)(=O)c1ccc(N(C)Cc2ccc(C(F)(F)F)cc2)nc1,43.6% (active)
7,CC1(NC(=O)CCS(=O)(=O)c2ccc(Cl)cc2)CCS(=O)(=O)C1 (stereo not drawn),-11.8%
8,Cc1cc(N=Nc2ccc3ccccc3c2)ccc1O,14.3%
9,COc1ccc(NS(=O)(=O)c2ccc(C(=O)Nc3c(C)n(C)n(-c4ccccc4)c3=O)cc2)cc1,-3.65%
10,Fc1ccccc1COc1cccc2cccnc12,-22.9%
11,CC(C)CC(CCc1ccccc1)OS(N)(=O)=O (stereo not drawn),-9.01%
12,COc1ccc(NS(=O)(=O)c2ccc(NC(=S)NC(=O)CC(C)C)cc2)cc1,44.3% (active)
13,CCn1ccnc1CN(C)C(=O)c1cc(COc2ccc(-n3cncn3)cc2)on1,-9.68%
14,Cc1ccc(C)c(S(=O)(=O)Nc2cccc(-n3cnnn3)c2)c1,-1.77%
15,O=C(NCCc1ccc(C(F)(F)F)cc1)c1ccc2c(c1)OCO2,40.1% (active)
16,Cc1ccc(-c2nc(COC(=O)c3c(C)noc3C)cs2)cc1,44.1% (active)
17,COC(=O)c1sc(-c2ccc(C(C)(C)C)cc2)cc1NC(=O)/C=C/C(=O)O,38.8% (active)
18,CC(C)(C)OC(=O)NCCCCCNC(=O)c1nc[nH]c1C(=O)NCc1ccccc1,-30.4%
19,Cc1ccc(S(=O)(=O)N(CC(=O)N2CCc3ccccc3C2)c2cccc(Cl)c2)cc1,-23.4%
20,CC(=O)N1CCCc2cc(S(=O)(=O)N3CCCC(C(=O)N4CCN(c5cccc(Cl)c5)CC4)C3)ccc21 (stereo not drawn),66.2% (active)

row,Structure (SMILES),inhibition
1,CCN(CC)C(=O)c1sc(NC(=O)c2ccco2)c(C#N)c1C,-6.79%
2,O=C(NCCN=C1NS(=O)(=O)c2ccccc21)c1ccc(S(=O)(=O)N2CCOCC2)cc1,-2.4%
3,CC(=O)N1CCCc2cc(S(=O)(=O)N3CCCC(C(=O)NCc4ccc(Cl)cc4)C3)ccc21 (stereo not drawn),-11.9%
4,COCCCN1C(=O)C(=O)/C(=C(/O)c2ccc(S(=O)(=O)N3CCOCC3)cc2)C1c1ccc(F)cc1 (stereo not drawn),14.2%
5,CC(=O)N1c2ccc(S(=O)(=O)N3CCCC(C(=O)Nc4cccc(Cl)c4)C3)cc2CC1C (stereo not drawn),-6.72%
6,O=C(O)CN(Cc1ccco1)S(=O)(=O)c1ccccc1,-6.05%
7,Cc1cccc(NC(=O)C2CC(=O)OC23CCCC3)c1 (stereo not drawn),-13.3%
8,CC1(C)Cc2c(cnn2-c2cccc(F)c2)C(NC(=O)c2cc[n+]([O-])cc2)C1 (stereo not drawn),-5.88%
9,Cc1cccc(NC(=O)c2cccnc2Cl)n1,1.32%
10,Cn1nc(C(F)(F)F)c(C(=O)Nc2cccc(C(F)(F)F)c2)c1SCc1ccc(Cl)cc1,56.3% (active)
11,COCC(=O)Nc1cc(C(=O)OC)cc(C(=O)OC)c1,-1.27%
12,CN(C)C=NC(=O)c1cccn1-c1ncc(C(F)(F)F)cc1Cl,7.02%
13,O=c1c2ccccc2nc2n1C(CSCc1ccccc1)CS2 (stereo not drawn),2.02%
14,N#CC1(NC(=O)COC(=O)Cc2n[nH]c(=O)c3ccccc23)CCCCC1,-1.72%
15,CN(C)/C=C(/C(=O)c1ccc(Cl)c(Cl)c1)c1nnnn1-c1ccccc1,4.24%
16,CCOC1CCCCC1NS(=O)(=O)c1ccc(Cl)cc1 (stereo not drawn),-18.7%
17,CCC1(c2ccccc2)NC(=O)N(CC(=O)Nc2ccccc2C(=O)NC2CCCC2)C1=O (stereo not drawn),-8.29%
18,Cc1cccc(NC(=O)c2ccc(S(=O)(=O)N(C)c3ccccc3)cc2)n1,-10.9%
19,Cc1ccc(-c2cccc([C@H]3[C@@H]4C=CC[C@@H](C)[C@@H]4C(=O)N3Cc3ccccc3)c2)cc1,-46.9%
20,Cc1cc(C)c(-c2c(O)c3ccccc3n(C)c2=O)c(C)c1,-6.96%

row,Structure (SMILES),inhibition
1,COc1ccc(-c2csc(NC(=O)COC(=O)c3ccc(Br)o3)n2)cc1,-1.84%
2,CN(C)S(=O)(=O)N1CCC(Oc2cccc(C(=O)NCCCC3CCCC3)c2)CC1,23.8%
3,Cc1cccc(-c2nc3c(c(SCC(=O)N4CCOCC4)n2)CCCC3)c1,-8.39%
4,O=C(Nc1ccc(C2CC2(Cl)Cl)cc1)c1cccc([N+](=O)[O-])c1 (stereo not drawn),46.7% (active)
5,O=C(O)/C=C/c1ccc(OCCCF)cc1,-5.89%
6,Cc1cc(Br)ccc1NC(=O)c1cnc(N2CCN(c3ccccn3)CC2)c2ccccc12,-29.1%
7,COc1ccc(C(=O)NC2CC(C)(C)Cc3c2cnn3-c2ccccc2C)o1 (stereo not drawn),-22.6%
8,CN1C(=O)c2cccc3c(N)ccc(c23)C1=O,49.2% (active)
9,CSc1ccccc1C(=O)Nc1cccc(C(C)=O)c1,-10%
10,O=C(Nc1cccc(Br)c1)c1ccc2snnc2c1,17.8%
11,CCCCN1C(=O)C(=O)N(CC(=O)Nc2cccc(C(C)=O)c2)C1=O,-9.38%
12,NC(N)=N/N=C/c1ccc(OCc2ccc(Cl)cc2Cl)cc1,64.6% (active)
13,COc1cc(OC)c2c(-c3cccc(-c4cccc(N)c4)c3)cc(=O)oc2c1,-15.7%
14,CCOC(=O)[C@H]1[C@H]2COc3ccccc3[C@@H]2N2C(=O)CN(Cc3ccccc3)C(=O)[C@@]12C,-31.8%
15,COc1cc(CC(=O)Nc2nc(-c3ccc(F)c(F)c3)cs2)cc(OC)c1OC,50.5% (active)
16,S=C(NCC1COc2ccccc2O1)Nc1ccc(Br)cc1 (stereo not drawn),1.75%
17,Cc1c(NC(=O)CSc2nnc(-c3cccnc3)n2N)c(=O)n(-c2ccccc2)n1C,-5.93%
18,CC(=O)Nc1ccc(N2C(=O)C3C4CC(=O)C(c5ccccc54)C3C2=O)cc1 (stereo not drawn),9.03%
